Measured values taken from publication PMC9303465 (Hematological Oncology, 2022).

Experiment: Population PK analysis of venetoclax in AML patients
Assay type: in vivo
Outline: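 Plasma PK data were pooled from five studies: 771 R/R or treatment-naïve AML patients given ≥1 dose, with daily ramp-up to 400–1200 mg QD. Fitted by nonlinear mixed-effects modelling (FOCE-INT), using a prior CLL/SLL/NHL/healthy-volunteer model as informative priors. Race, azacitidine, decitabine and LDAC were tested stepwise (forward α=0.01, backward α=0.001) as multiplicative factors on CL/F, Vd/F and bioavailability. Validated by pcVPC (500 replicates); AUCss was taken from the planned dose.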

Median exposure (AUCss) at 400 mg venetoclax (Asian patients): 1.85 µg·days/mL
higher relative bioavailability in Asian than non‐Asian patients (Asian vs non-Asian AML patients): 67%
Median exposure (AUCss) at 400 mg venetoclax (Non‐Asian patients): 1.11 µg·days/mL
effect of co-administration on venetoclax CL/F (P‐gp inhibitors, mild CYP3A inhibitors, azacitidine, decitabine, or LDAC): no effect
increase of venetoclax Vd/F with azacitidine (azacitidine co-administration): 24%
decrease of venetoclax CL/F by moderate CYP3A inhibitors (co-administered moderate CYP3A inhibitors): 19%
decrease of venetoclax CL/F by strong CYP3A inhibitors (co-administered strong CYP3A inhibitors): 83%
SMILES: CC1(C)CCC(CN2CCN(c3ccc(C(=O)NS(=O)(=O)c4ccc(NCC5CCOCC5)c([N+](=O)[O-])c4)c(Oc4cnc5[nH]ccc5c4)c3)CC2)=C(c2ccc(Cl)cc2)C1 [Venetoclax]
effect of covariates on venetoclax exposure (sex, mild to moderate hepatic impairment, mild to severe renal impairment, age, body weight): did not appear to have any effect
